Screening data (PubChem BioAssay)
Env fusion inh – inhibitors of HIV Env-mediated cell fusion; HeLa-JRFL Env/CEM21 cell fusion, luciferase; hit rate 1.1% among 360,000; AID 651610; inhibition, % at 12.3 µM;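 active = mean replicate inhibition score of at least 50 and every replicate individually at or above 50; inconclusive = only one of the two criteria met; inactive = mean below 50 and not all replicates reaching 50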;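 also: 0% = plate neutral controls and 100% = maraviroc near 300 nM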
MITF act – increases MITF-driven TRPM1 promoter luciferase signal; SK-MEL-5 TRPM1-promoter luciferase, 24 h; % of positive control, neutral wells = 0; activation, % at 12.5 µM; hit rate 0.75% among 300,000;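 active = mean activation of at least 80% with every replicate also reaching 80%; inconclusive = mean reaches 80% but some replicate falls short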;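 also: 0% = neutral control wells and 100% = parthenolide positive control wells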
Cneo AK release – causes C. neoformans cell lysis; adenylate kinase release luminescence, 4 h; normalised: neutral wells 0, clomiphene wells 100; hit rate 0.2% among 360,000; AID 651654; lysis activity, % at 15 µM;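 active = mean lysis activity across replicates of at least 80%, whatever share of replicates individually reach that level; inactive = mean lysis activity below 80%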
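Assay system: Cryptococcus neoformans yeast cells / Dosing: single-point compound dose / Timing: 4 h at 37 °C static, read 1 h later / Measured by: luminescence of released adenylate kinase using an AK detection reagent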
esBAF inh – inhibitors of esBAF chromatin remodeling in mouse ES cells; reporter increase, % at 12.5 µM; Bmi1-luciferase knock-in reporter, 24 h; 100% = twice the neutral-well signal; AID 602393; hit rate 2% among 350,000; in the data active = activation above about 40%; inconclusive = no clear call, values can overlap the other calls;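 also: 0% = median of the plate's neutral control wells and 100% = double that signal; a rise in the Bmi1 reporter signal indicates esBAF inhibition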
ERAP1 inh – blocks human ERAP1 aminopeptidase activity. inhibition, % at 10.7 µM. Q9NZ08. recombinant ERAP1, Leu-AMC fluorescence, 60 min. hit rate 0.15% among 340,000;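 active = mean replicate inhibition of at least 30%, or all replicates individually reaching that 30% level; inactive = mean below 30% and not every replicate reaching it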;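 also: 0% = neutral control wells and 100% = L-leucinethiol positive control wells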
Target sequence (Q9NZ08 whole entry, looked up): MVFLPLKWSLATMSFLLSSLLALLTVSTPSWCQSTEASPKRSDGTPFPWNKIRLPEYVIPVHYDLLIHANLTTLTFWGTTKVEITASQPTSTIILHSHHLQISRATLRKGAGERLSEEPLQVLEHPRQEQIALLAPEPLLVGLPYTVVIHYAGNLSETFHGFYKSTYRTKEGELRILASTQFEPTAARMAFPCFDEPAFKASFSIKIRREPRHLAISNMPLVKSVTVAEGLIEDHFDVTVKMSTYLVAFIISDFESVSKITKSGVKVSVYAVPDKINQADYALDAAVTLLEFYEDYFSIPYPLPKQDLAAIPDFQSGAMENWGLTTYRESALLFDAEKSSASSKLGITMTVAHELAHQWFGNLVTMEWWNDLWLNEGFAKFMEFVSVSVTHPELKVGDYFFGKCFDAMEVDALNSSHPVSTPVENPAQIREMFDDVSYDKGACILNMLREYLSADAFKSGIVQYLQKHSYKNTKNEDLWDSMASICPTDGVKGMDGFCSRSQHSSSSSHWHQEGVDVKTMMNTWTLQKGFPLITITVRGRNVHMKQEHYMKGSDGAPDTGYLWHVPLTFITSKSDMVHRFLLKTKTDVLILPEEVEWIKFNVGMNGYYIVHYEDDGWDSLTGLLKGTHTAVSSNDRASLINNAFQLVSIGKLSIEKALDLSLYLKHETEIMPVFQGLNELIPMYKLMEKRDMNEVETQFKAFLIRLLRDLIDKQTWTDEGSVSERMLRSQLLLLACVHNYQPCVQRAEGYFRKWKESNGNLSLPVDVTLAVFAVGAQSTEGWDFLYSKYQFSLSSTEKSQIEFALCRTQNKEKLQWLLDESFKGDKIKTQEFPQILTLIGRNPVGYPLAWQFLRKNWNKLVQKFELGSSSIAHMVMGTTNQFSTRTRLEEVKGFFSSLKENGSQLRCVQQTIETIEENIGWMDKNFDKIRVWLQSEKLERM
Wnt act – Wnt/beta-catenin pathway activation | Wnt/beta-catenin reporter cell assay, activator, plate reader | activation, % at 9.35 µM | hit rate 1.2% among 300,000 | AID 743398; in the data active = activation above about 30%, passing the limit was not always enough; inconclusive = no clear call, values can overlap the other calls;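 also: 0% = neutral control wells and 100% = positive control wells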
An asterisk follows results filed as active; [ ] = another dose, or the depositor's remark. An excerpt weighted towards active compounds, which were near 3.5% of everything screened.

CCOc1ccc(C(=O)Nc2cccc(-c3ccc(N4CCOCC4)nn3)c2)cc1OCC was read as Env fusion inh -14, MITF act 106*, esBAF inh 64*, ERAP1 inh -2 and Wnt act 22.
Screening N#Cc1ccc(-c2ccc([C@H]3[C@H]4CN(C(=O)C5CCCC5)CC(=O)N4[C@H]3CO)cc2)cc1 returned ERAP1 inh 0.
C[C@@H]1CN([C@H](C)CO)C(=O)c2cc(-c3ccncc3)cnc2O[C@H]1CN(C)C(=O)C1CCC1 was read as Env fusion inh -5[16.7 µM].
Screening C/C(=N\OC(=O)c1ccc(Br)cc1)c1ccccn1 returned Env fusion inh -14, MITF act -1, ERAP1 inh 7 and Wnt act -2.
For Cc1noc(C)c1S(=O)(=O)Nc1ccc2c(c1)C(=O)N([C@H](C)CO)C[C@@H](C)[C@H](CN(C)CC1CCCCC1)O2 the results were Env fusion inh -5[16.7 µM], Cneo AK release 0, esBAF inh -3 and ERAP1 inh 1.
Screening O=[N+]([O-])c1ccc(NN=Cc2ccccc2)nc1 returned Env fusion inh -110, MITF act 148*, ERAP1 inh 4 and Wnt act 50*.
For O=C(C[C@H]1CC[C@@H]2NC[C@H](O)COC[C@H]2O1)Nc1nccs1 the results were Env fusion inh -17[16.7 µM], Cneo AK release 1 and esBAF inh -5.
For C[C@@H]1CN([C@@H](C)CO)C(=O)Cc2cc(NS(=O)(=O)c3cccs3)ccc2O[C@H]1CN(C)S(=O)(=O)c1ccccc1 the results were Env fusion inh -11[16.7 µM], Cneo AK release 58, esBAF inh -3 and ERAP1 inh 0.
`CSc1cccc(NC(=O)C2CCCN2S(=O)(=O)c2ccc(Br)s2)c1` (stereo unspecified) gave Env fusion inh 60*, MITF act -9, Cneo AK release 1 and esBAF inh 1.
For CCSc1nc2ccccc2[nH]1 the results were Env fusion inh -10, MITF act 3, Cneo AK release -1 and esBAF inh 1.
Screening COc1ccc(NC(=O)c2cc(C)n(Cc3cccs3)c2C)cc1 returned Env fusion inh -124, Cneo AK release -7, ERAP1 inh 1 and Wnt act 68*.
`CCOc1ccc(NC(=O)CN(C)CC(=O)NC2CCCc3ccccc32)cc1OCC` (stereo unspecified) gave Env fusion inh -24, Cneo AK release 2, esBAF inh -9 and Wnt act -2.
Screening O=C(Nc1ccccc1O)c1cc2cc(Br)ccc2oc1=O returned Env fusion inh -26, MITF act 101*, Cneo AK release 0, esBAF inh 20, ERAP1 inh 1 and Wnt act inconclusive.
`CCCC#Cc1ccc2c(c1)O[C@@H](CN(C)C(=O)Nc1ccccc1F)[C@H](C)CN([C@@H](C)CO)S2(=O)=O` gave Env fusion inh -25[16.7 µM], Cneo AK release 8, esBAF inh -1 and ERAP1 inh -2.
`C=CCNC(=S)NNC(=O)COc1ccc2cc(Br)ccc2c1` gave Env fusion inh -38, MITF act 75, Cneo AK release 1, esBAF inh 41*, ERAP1 inh 3 and Wnt act 10.
Cc1cc(C(=O)CN2C(=O)NC3(CCCC3)C2=O)c(C)n1-c1ccc2c(c1)OCO2 was read as Env fusion inh 9, MITF act 10, Cneo AK release -2 and Wnt act 7.
COc1ccccc1OCc1cc(C(=O)N(C)CCC2CCCCO2)no1 (stereo unspecified) was read as Env fusion inh -138, MITF act 52, Cneo AK release 1, esBAF inh 76*, ERAP1 inh -5 and Wnt act 20.
Screening Cc1nc(-c2ccc(NC(=O)c3ccccc3C)cc2)cs1 returned Env fusion inh -98, MITF act 60, Cneo AK release -10, esBAF inh 86*, ERAP1 inh -1 and Wnt act -1.
`Cc1c(C(=O)Nc2ccccc2F)sc2ncn(CC(=O)N3CCOCC3)c(=O)c12` gave Env fusion inh -5, MITF act 1, Cneo AK release 4, esBAF inh 42*, ERAP1 inh 5 and Wnt act -2.
CC(=O)Nc1ccc(S(=O)(=O)N(Cc2ccccc2)C(C)C)cc1 was read as Env fusion inh 84*, MITF act -20, Cneo AK release -1, esBAF inh -40 and Wnt act -4.
Screening COc1cc(Cl)ccc1OCc1cc(C(=O)N2CCCC(OC)C2)no1 (stereo unspecified) returned Env fusion inh -48, MITF act 55, Cneo AK release 2, esBAF inh 75*, ERAP1 inh 7 and Wnt act 45*.
`C[C@@H]1CN([C@@H](C)CO)C(=O)c2cc(NS(C)(=O)=O)ccc2O[C@@H](C)CCCCO[C@@H]1CN(C)Cc1ccncc1` gave Env fusion inh 6[16.7 µM], Cneo AK release -6, esBAF inh 3 and ERAP1 inh -3.
Screening CCC(=O)N1CC[C@@H]2[C@H]1c1cc(-c3ccccc3F)ccc1N(C)[C@@H]2CO returned Cneo AK release 3, esBAF inh 2 and ERAP1 inh 1.
CCOCCCNC(=O)c1ccc(/C=C2\Oc3ccccc3N(C)C2=O)cc1 was read as Env fusion inh -6, MITF act 20, Cneo AK release 3, esBAF inh 72*, ERAP1 inh 0 and Wnt act 2.
CCC(=O)OCC(=O)Nc1ccc2c(c1)OCO2 was read as Env fusion inh -1, MITF act 0, Cneo AK release -2, esBAF inh 4, ERAP1 inh -2 and Wnt act 5.
CO[C@@H]1CN(C)C(=O)c2ccc(NC(=O)C3CC3)cc2OC[C@@H](C)N(C(=O)c2ccccc2)C[C@H]1C was read as Cneo AK release -3, esBAF inh 3 and ERAP1 inh 0.
COC(=O)CSC1=C(C#N)C(c2ccc(C)cc2)C2=C(CCCC2=O)N1 (stereo unspecified) was read as MITF act -8 and Cneo AK release 3.
`Cc1cccc2c1-c1sc(C(=O)N3CCCCC3)cc1CO2` gave Env fusion inh -127, MITF act 88*, Cneo AK release 0, esBAF inh 68* and Wnt act 23.
Screening COc1ccc(S(=O)(=O)Nc2ccc3c(c2)C(=O)N([C@H](C)CO)C[C@@H](C)[C@H](CN(C)Cc2ccc(Cl)c(Cl)c2)OCCCC[C@@H](C)O3)cc1 returned Env fusion inh 19[16.7 µM], Cneo AK release 30 and esBAF inh 7.
`O=c1oc2ccccc2c(O)c1CN1CCCCC1` gave Env fusion inh -25, Cneo AK release 7 and esBAF inh -6.
